Source: ChEMBL document CHEMBL1155030, “Design of novel cyclic altered peptide ligands of myelin basic protein MBP83-99 that modulate immune responses in SJL/J mice” (J Med Chem, 2008)
Active and inactive are the calls of the source. The calls are words filed in the database; no cut-off is given here. Where a SMILES comes first, the peptide text is derived from it.

What was measured:
[1] = Induction of IL4 production in SJL/J mouse spleen cells assessed as spot forming unit per 0.5 million cells by ELISpot analysis; assay type: functional
How it was run: (§1)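 Female SJL/J mice immunized with peptide in CFA or with peptide conjugated to reduced mannan (50 µg intradermal, days 0 and 14). Spleens taken at day 28. 5 × 10^5 cells/well were incubated 24 h at 37 °C with 10 µg/mL recall peptide on anti-IL-4-coated plates, then developed with biotin anti-IL-4, streptavidin-ALP and a colorimetric substrate. Triplicate wells. Reported as SFU/0.5 million cells minus cells-alone background.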

spleen = assay: Increase in MBP83-99 peptide-induced IL4 production in SJL/J mouse spleen cells assessed per 0.5 million cells after 24 hrs by ELISpot analysis; assay type: functional, cell-based; how it was run: as §1
[2] = Effect on MBP83-99 peptide-induced SJL/J mouse spleen cells proliferation assessed as [3H]thymidine incorporation after 6 days; assay type: tissue-based; settings: 144 h
How it was run: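 Spleen cells taken 28 days after immunization of female 6-8 week SJL/J mice with native MBP83-99 in CFA. 1 × 10^5 cells/well were cultured 1-6 days at 37 °C with recall peptide (10 µg/ml); cells alone served as background. 1 µCi [3H]thymidine was added per well, 6 h before harvest, one plate per day. Reported as mean cpm of triplicate wells, three mice per group.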

| Molecule | Activity [1] | Activity (spleen) | Activity [2] |
| --- | --- | --- | --- |
| CC[C@H](C)[C@@H]1NC(=O)[C@H](CC(N)=O)NC(=O)[C@H](C)NC(=O)[C@H](Cc2ccccc2)NC(=O)[C@H](Cc2ccccc2)NC(=O)[C@H](Cc2cnc[nH]2)NC(=O)[C@H](C(C)C)NC(=O)[C@H](C(C)C)NC(=O)[C@@H]2CCCN2C(=O)[C@H](CC(N)=O)NC(=O)[C@H](CCC(=O)O)NC(=O)[C@@H]2CCCN2C(=O)[C@H]([C@@H](C)O)NC(=O)[C@H](CCCNC(=N)N)NC(=O)[C@@H]2CCCN2C(=O)[C@H]([C@@H](C)O)NC(=O)[C@H](C(C)C)NC1=O (cyclo(ANIVTPRTPENPVVHFF)) | 70 |  |  |
| CC[C@H](C)[C@H](NC(=O)[C@H](CC(N)=O)NC(=O)[C@H](CCCCN)NC(=O)[C@H](Cc1ccccc1)NC(=O)[C@H](Cc1ccccc1)NC(=O)[C@H](Cc1cnc[nH]1)NC(=O)[C@@H](NC(=O)[C@@H](NC(=O)[C@@H]1CCCN1C(=O)[C@H](CC(N)=O)NC(=O)[C@@H](N)CCC(=O)O)C(C)C)C(C)C)C(=O)N[C@H](C(=O)N[C@H](C(=O)N1CCC[C@H]1C(=O)N[C@@H](CCCNC(=N)N)C(=O)N[C@H](C(=O)N1CCC[C@H]1C(=O)O)[C@@H](C)O)[C@@H](C)O)C(C)C |  | inactive |  |
| CC[C@H](C)[C@H](NC(=O)[C@H](CC(N)=O)NC(=O)[C@H](CCCCN)NC(=O)[C@H](Cc1ccccc1)NC(=O)[C@H](Cc1ccccc1)NC(=O)[C@H](Cc1c[nH]cn1)NC(=O)[C@@H](NC(=O)[C@@H](NC(=O)[C@@H]1CCCN1C(=O)[C@H](CC(N)=O)NC(=O)[C@@H](N)CCC(=O)O)C(C)C)C(C)C)C(=O)N[C@H](C(=O)N[C@H](C(=O)N1CCC[C@H]1C(=O)N[C@@H](CCCNC(=N)N)C(=O)N[C@H](C(=O)N1CCC[C@H]1C(=O)O)[C@@H](C)O)[C@@H](C)O)C(C)C |  |  | Active |
| H-ENPVVHFFANIVTPRTP-OH | 600 | inactive |  |
